17 compounds from paper PMC10362183 (Heliyon, 2023) can be followed below.

Data set [1] relates to human monocytes (U-937 ATCC CRL-1593.2). In words: Cytotoxic activity, MTT assay on U-937 cells. To be noted: 72 h. The data set is classed as cell-based. In short, it runs like this: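 Exponential-phase cells at 1 × 10^5 cells/mL in RPMI-1640 with 10% FBS. Test compound (200, 50, 12.5, 3.125 μg/mL) was added in PBS with 0.5% DMSO for 72 h at 37 °C, 5% CO2. MTT was then added for 3 h, the reaction stopped with isopropanol/SDS, and absorbance read at 570 nm. Viability was taken relative to untreated cells, with blank subtraction. LC50 was by probit linear regression. Triplicates, ≥2 independent experiments.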
For orientation: Tetrazolium dyes change colour on reduction, which living cells bring about.

Data set [2] concerns intracellular amastigotes of L. panamensis (MHOM/CO/87/UA140-EGFP strain). In words: Antileishmanial activity on intracellular amastigotes, flow cytometry. Type of data set: cell-based. In short, it runs like this:
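U-937 cells (3 × 10^5 cells/mL, RPMI-1640, 0.1 μg/mL PMA) infected with stationary-phase EGFP-transfected promastigotes at 15:1 for 3 h at 34 °C, then washed. After 24 h, test compound was added at 50, 12.5, 3.125 and 0.78 μg/mL for 72 h at 37 °C, 5% CO2. Amphotericin B served as positive control. Detached cells were read by flow cytometry (488/525 nm, 10,000 events). EC50 was by probit from MFI relative to untreated wells. Triplicates, ≥2 independent experiments.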
Background: Flow cytometry measures light scatter and fluorescence of single cells or particles in a stream.

Data set [3] concerns P. falciparum (3D7 strain). In words: Antiplasmodial activity, LDH assay. The data set is classed as cell-based.
The subject of data set [4] is Trypanosoma cruzi (Tulahuen strain transfected with the β-galactosidase gene). Kind of data set: Antitrypanosomal activity on intracellular amastigotes, β-galactosidase readout. Type of data set: cell-based. The following applies: read-out: Trypanosomal CE50; intracellular amastigotes in U-937 cells, 72 h.
A short description of data set [5]: Electrochemical measurements. Type of data set: physicochemical. The following applies: cyclical cathodic and anodic currents, low potential range, ACN, TBAB 0.1 M. In short, it runs like this: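 Cyclic voltammetry used a glassy carbon working electrode, Ag/AgCl reference and platinum counter electrode, in acetonitrile with 0.1 M TBAB as supporting electrolyte. The scan ran from −1.5 to 2.5 V at 150 mV/s. p-Quinone was run under the same conditions as experimental control.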

[6] abbreviates: read-out: Leishmanial CE50, intracellular amastigotes in U-937 cells, 72 h.
Setting [7] is: read-out: Plasmodial CE50, 3D7 strain, 72 h.
The mark [8] stands for this setting: Leishmania panamensis, U-937, 72 h, read-out: Leishmanial CE50.
Where [9] appears, read: Plasmodium falciparum, 3D7, 72 h, read-out: Plasmodial CE50, 3D7 strain, 72 h.
The mark [10] stands for this setting: Leishmania panamensis, read-out: Antileishmanial activity.

Like-named read-outs stand apart in the source and are kept apart here.

With “3-(4-Chlorobenzyl)-4H-thiochromen-4-one 1,1-dioxide [Compound 14c]”, the “Cytotoxicity CL50” value in data set [1] amounted to 20.81 µM. Besides, the EC50 in data set [2] (read-out: Antileishmanial activity, Table 2, own compounds, repeats Table 1) is 18.2 µM; in data set [2] (setting [6]) it was 18.2 µM; in data set [3] (setting [7]) it was 46.7 µM; in data set [4], 129 µM.

For the compound “6-Phenyl-4H-thiochromen-4-one 1,1-dioxide [Compound 21d]”, the “Cytotoxicity CL50” value in data set [1] worked out at 276.03 µM. Further, the EC50 in data set [2] (setting [6]) is 691 µM; in data set [3] (setting [7]), 75.4 µM; in data set [4], 260 µM.

Consider “6-Phenyl-4H-thiochromen-4-one 1,1-dioxide [Compound 21e]”, for which, in data set [1], the “Cytotoxicity CL50” value is 254.35 µM. The EC50 was 74 µM in data set [2] (setting [6]), 61.4 µM in data set [3] (setting [7]) and 735 µM in data set [4].

Turning to `O=C1C=CS(=O)(=O)c2ccccc21` [Compound 6a, 4H-Thiochromen-4-one 1,1-dioxide], the EC50 in data set [2] (setting [8]) is 137 µM; in data set [3] (setting [9]) it was 717 µM. The electrochemical behavior entry in data set [5] is reported as “unexpected capacitive behavior”.

As for `O=C1C=CS(=O)(=O)c2ccc(F)cc21` [Compound 6b, 6-Fluoro-4H-thiochromen-4-one 1,1-dioxide], in data set [1], the “Cytotoxicity CL50” value is 274.83 µM. The EC50 in data set [3] (setting [9]) is 111 µM.

Take `O=C1C=CS(=O)(=O)c2ccc(Cl)cc21` [Compound 6c, 6-Chloro-4H-thiochromen-4-one 1,1-dioxide]: the “Cytotoxicity CL50” value in data set [1] worked out at 215.05 µM. In data set [3] (setting [9]), the EC50 was determined as 89.9 µM.

In the case of `O=C1C=CS(=O)(=O)c2ccc(Br)cc21` [Compound 6d, 6-Bromo-4H-thiochromen-4-one 1,1-dioxide], the EC50 in data set [2] (setting [8]) was determined as 106 µM; in data set [3] (setting [9]) it was 71.2 µM.

For the compound `O=C1C=CS(=O)(=O)c2cc(Br)ccc21` [Compound 6e, 7-Bromo-4H-thiochromen-4-one 1,1-dioxide], the “Cytotoxicity CL50” value in data set [1] turned out to be 252.48 µM. Further, in data set [3] (setting [9]), the EC50 was found to be 76.3 µM.

For the compound `O=C1C=CS(=O)(=O)c2c(Br)cccc21` [Compound 6f, 8-Bromo-4H-thiochromen-4-one 1,1-dioxide], in data set [1], the “Cytotoxicity CL50” value turned out to be 318.45 µM. The EC50 in data set [2] (setting [8]) was 149 µM; in data set [3] (setting [9]), 82.8 µM.

As to `CC1=CC(=O)c2ccccc2S1(=O)=O` [Compound 11a, 2-Methyl-4H-thiochromen-4-one 1,1 dioxide], the “Cytotoxicity CL50” value in data set [1] amounted to 59.12 µM. For the same compound, the EC50 is 35.6 µM in data set [2] (setting [8]) and 140 µM in data set [3] (setting [9]).

`O=C1C(Cc2ccccc2Cl)=CS(=O)(=O)c2ccccc21` [Compound 14a, 3-(2-Chlorobenzyl)-4H-thiochromen-4-one 1,1-dioxide]: the “Cytotoxicity CL50” value in data set [1] worked out at 83.61 µM. For the same compound, the EC50 was 289 µM in data set [2] (setting [8]) and 71.2 µM in data set [3] (setting [9]).

For the compound `O=C1C(Cc2ccc(Cl)cc2)=CS(=O)(=O)c2ccccc21` [Compound 14b, 3-(4-Chlorobenzyl)-4H-thiochromen-4-one 1,1-dioxide], the values for the EC50 in data set [2] (setting [8]), in data set [2] (setting [10]) and in data set [3] (setting [9]) were 63.6 µM, 63.6 µM and 50.6 µM, respectively.

Regarding `O=C1C(Cc2ccco2)=CS(=O)(=O)c2ccccc21` [Compound 17a, 3-(Furan-2-yl-methyl)-4H-thiochromen-4-one 1,1-dioxide], the EC50 is 72.9 µM in data set [2] (setting [8]), 72.9 µM in data set [2] (setting [10]) and 70.2 µM in data set [3] (setting [9]).

Turning to `O=C1C(Cc2cccs2)=CS(=O)(=O)c2ccccc21` [Compound 17b, 3-(Thiophen-2-yl-methyl)-4H-thiochromen-4-one 1,1-dioxide], in data set [1], the “Cytotoxicity CL50” value turned out to be 12.70 µM. The EC50 in data set [2] (setting [8]) was determined as 16.5 µM; in data set [2] (setting [10]) it was 16.5 µM; in data set [3] (setting [9]) it was 99.3 µM.

As for `O=C1C=CS(=O)(=O)c2ccc(-c3cc(C(F)(F)F)cc(C(F)(F)F)c3)cc21` [Compound 21a, 6-(3,5-Bis(trifluoromethyl)phenyl) 4 H-thiochromen-4-one 1,1-dioxide], in data set [1], the “Cytotoxicity CL50” value worked out at 83.61 µM. For the same compound, the figures for the EC50 in data set [2] (setting [8]) and in data set [3] (setting [9]) were 289 µM and 71.2 µM, respectively.

Take `O=C1C=CS(=O)(=O)c2cc(-c3cc(C(F)(F)F)cc(C(F)(F)F)c3)ccc21` [Compound 21b, 7-(3,5-Bis(trifluoromethyl)phenyl)-4H-thiochromen-4-one 1,1-dioxide]: in data set [1], the “Cytotoxicity CL50” value came out at 49.16 µM. For the same compound, the EC50 in data set [2] (setting [8]) is 102 µM; in data set [3] (setting [9]) it was 98.1 µM.

`O=C1C=CS(=O)(=O)c2c1cccc2-c1cc(C(F)(F)F)cc(C(F)(F)F)c1` [Compound 21c, 8-(3,5-Bis(trifluoromethyl)phenyl)-4H-thiochromen-4-one 1,1-dioxide]: in data set [1], the “Cytotoxicity CL50” value amounted to 23.20 µM. Moreover, the figures for the EC50 in data set [2] (setting [8]), in data set [2] (setting [10]) and in data set [3] (setting [9]) were 9.3 µM, 9.3 µM and 71.4 µM, respectively.
